Test results from ChEMBL document CHEMBL1153215, “Investigation of the sequence and length dependence for cell-penetrating prenylated peptides” (Bioorg Med Chem Lett, 2010).
Where a SMILES comes first, the peptide text is derived from it. Bridges are numbered along the chain shown (N, C = ends). Roman numbers before positions name the chains, in order. The star is where a group is joined. Geranylgeranyl = CC(C)=CCC/C(C)=C/CC/C(C)=C/CC/C(C)=C/C*; Acryloyl(2E,3-(2-furyl)) = O=C(/C=C/c1ccco1)*

Assays:
Format in all cases: ADME, cell-based
HeLa [1] = test: Cellular uptake in human HeLa cells at 0.3 to 3 uM after 1 hr by confocal laser-scanning microscopy
Method in brief: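 Fluorescein-labelled peptides were incubated with HeLa cells for 1 h, then the cells were washed. Cells were either fixed in 3.7% formaldehyde (1 μM peptide) or imaged live without fixation (3 μM peptide). Hoechst stained the nucleus and wheat germ agglutinin–Alexa Fluor 594 stained the plasma membrane. Internalization was viewed by confocal microscopy.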

HeLa [2] = test: Cellular uptake in human HeLa cells at 0.3 to 3 uM by FACS
Method in brief: (§1)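 HeLa cells were incubated with 0.3, 1.0 or 3.0 μM fluorescein-linked peptide for 1 h at 37 °C. Cells were then trypsinized and washed to remove surface-bound peptide. Fluorescence of 10,000 cells was read by flow cytometry, in triplicate. Values are geometric mean relative fluorescence ± standard deviation.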

HeLa [3] = test: Cellular uptake in human HeLa cells at […] at 4 degC condition by FACS
Method in brief: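 HeLa cells were incubated with 1.0 μM fluorescein-linked peptide at 4 °C, at 37 °C, or under ATP-depleting conditions. Cells were then trypsinized and washed to remove surface-bound peptide. Fluorescence of 10,000 cells was read by flow cytometry, in triplicate. Values are geometric mean relative fluorescence ± standard deviation.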

HeLa [4] = test: Cellular uptake in human HeLa cells at 0.3 to 3 uM at 37 degC condition by FACS; method in brief: as §1

Measured: Activity

CC(C)=CCC/C(C)=C/CC/C(C)=C/CC/C(C)=C/CSC[C@H](NC(=O)[C@H](CCCNC(=N)N)NC(=O)[C@H](CCCNC(=N)N)NC(=O)/C=C/c1ccco1)C(N)=O
Active: all assays above

CC(=O)N[C@@H](CCCCNC(=O)/C=C/c1ccco1)C(=O)N[C@@H](C)C(=O)N[C@@H](C)C(=O)N[C@@H](C)C(=O)N[C@@H](CO)C(=O)N[C@@H](CCCNC(=N)N)C(=O)N[C@@H](CCCNC(=N)N)C(=O)N[C@@H](CSC/C=C(\C)CC/C=C(\C)CC/C=C(\C)CCC=C(C)C)C(N)=O (Ac-K(Acryloyl(2E,3-(2-furyl)))AAASRRC(Geranylgeranyl)-NH2)
Active: all assays above

CC(=O)N[C@@H](CCCCNC(=O)/C=C/c1ccco1)C(=O)N[C@@H](C)C(=O)N[C@@H](CO)C(=O)N[C@@H](CCCNC(=N)N)C(=O)N[C@@H](CCCNC(=N)N)C(=O)N[C@@H](CSC/C=C(\C)CC/C=C(\C)CC/C=C(\C)CCC=C(C)C)C(N)=O (Ac-K(Acryloyl(2E,3-(2-furyl)))ASRRC(Geranylgeranyl)-NH2)
Active: all assays above

CC(C)=CCC/C(C)=C/CC/C(C)=C/CC/C(C)=C/CSC[C@H](NC(=O)[C@H](CCCNC(=N)N)NC(=O)/C=C/c1ccco1)C(N)=O
Active: all assays above

CC[C@H](C)[C@H](NC(=O)[C@H](CCCCN)NC(=O)[C@@H](NC(=O)[C@H](CC(N)=O)NC(=O)[C@H](CCCNC(=N)N)NC(=O)[C@@H](N)CSSC[C@H](NC(=O)[C@H](CCCNC(=N)N)NC(=O)[C@H](CCCNC(=N)N)NC(=O)[C@H](CO)NC(=O)[C@H](CCCCN)NC(=O)[C@H](CCCCN)NC(=O)/C=C/c1ccco1)C(=O)N[C@H](C(=O)N[C@@H](CC(C)C)C(=O)N[C@@H](CC(C)C)C(=O)O)C(C)C)[C@@H](C)CC)C(=O)N[C@@H](Cc1c[nH]c2ccccc12)C(=O)N[C@@H](Cc1ccccc1)C(=O)N[C@@H](CCC(N)=O)C(=O)N[C@@H](CC(N)=O)C(=O)N[C@@H](CCCNC(=N)N)C(=O)N[C@@H](CCCNC(=N)N)C(=O)N[C@@H](CC(N)=O)C(=O)N[C@@H](CC(C)C)C(=O)N[C@@H](CCCCN)C(=O)N[C@@H](Cc1c[nH]c2ccccc12)C(=O)N[C@@H](CCCCN)C(=O)N[C@@H](CCCCN)C(=O)O (I: H-CRNIKIWFQNRRNLKWKK-OH / II: {Acryloyl(2E,3-(2-furyl))}-KKSRRCVLL-OH; disulfide I:1-II:6)
Active: all assays above
